Rows were chosen to be rich in hits. Some 2.9% of all compounds tested hit in one or more screens of this group.
Runt-CBFb FRET: inhibitors of RUNX1 Runt–CBFb binding, primary screen, biochemical, FRET, Cerulean-Runt, Venus-CBFb, uHTS; Runt-related transcription factor 1 (Homo sapiens) + Core-binding factor subunit beta …; Cerulean-Runt/Venus-CBFb FRET ratio 530/480, 1 h; inhibition, % at 20 µM; hit rate 0.46% among 220,000; AID 1496, 2009;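 active = inhibition over about 50% at 20 µM in the single-dose screen, limit read from the data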
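Assay system: Cerulean-Runt domain fusion protein, energy donor; Signal: fluorescence energy transfer, 422 nm excitation, 530/480 nm emission; Timing: 1 h compound exposure, room temperature; Control set: unlabeled CBFb; Medium: Tris buffer pH 7.5 with salts and BSA; Compound: single test concentration of 20 µM, 1% DMSO final; Probe or stimulus: Venus-CBFb 100 nM.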
KLK7 zymogen act: proKLK7 zymogen activators, primary screen, biochemical, fluorescence intensity | purified proKLK7, EDANS-DABCYL substrate fluorescence; 100% is mature enzyme control, 0% vehicle | Kallikrein-7 (Homo sapiens), P49862 | activation, % at 7 µM | hit rate 0.9% among 370,000;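 active = activation above the mean of all tested compounds plus 3 SD, computed per campaign excluding outliers beyond control limits, cut at about 13% in these data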
Target sequence (P49862 whole entry, looked up): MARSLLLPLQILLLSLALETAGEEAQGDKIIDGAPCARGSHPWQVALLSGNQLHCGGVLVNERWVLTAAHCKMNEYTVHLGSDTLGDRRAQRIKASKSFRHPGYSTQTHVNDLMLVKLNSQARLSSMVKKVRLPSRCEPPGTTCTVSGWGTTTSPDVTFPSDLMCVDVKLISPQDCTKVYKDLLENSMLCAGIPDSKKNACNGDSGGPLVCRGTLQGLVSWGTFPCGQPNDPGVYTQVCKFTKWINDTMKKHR
AI-2 QS modul: Vibrio harveyi AI-2 quorum sensing modulators, primary screen, JMH597 strain, luminescence/OD600 ratio; Vibrio harveyi JMH597 AI-2 luminescence/OD600 ratio, 9 h; active compounds read low; strain lacks LuxN and CqsS sensors; 0 = neutral-control median; activity change, % at 7.5 µM; hit rate 0.4% among 300,000; in the data active = activity change below about -75%, passing the limit was not always enough; inconclusive = no clear call, values can overlap the other calls;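 also: luminescence divided by OD600 gain over 9 h not by final OD600 alone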
RanGTP-Imp inh: inhibitors of RanGTP-importin-beta interaction, primary screen, biochemical, FRET, CFP-Ran, YFP-importin-beta, homogeneous | cell-free CFP-Ran/YFP-importin-beta FRET ratio | inhibition, % (test concentration not listed) | Ran GTPase (GTP-bound) - importin-beta complex | hit rate 1.1% among 300,000;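 active = more than half of the replicate wells show a fall in the fluorescence ratio signal beyond about 16%, limit read from the data, passing the limit was not always enough; inconclusive = exactly half of the replicate wells pass the set limit; inactive = fewer than half of replicates pass the limit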
Wee1 stabilizer: Wee1 degradation inhibitors, primary screen, cell-based, HeLa, Wee1K328M-luciferase, luminescence; Wee1-like protein kinase (Homo sapiens), P30291; HeLa Luc-Wee1K328M stability; 100% = proteasome inhibitor MG132 effect; reporter increase, % at 5 µM; hit rate 1.2% among 220,000; AID 1321, 2008;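 active = activation above the mean of all tested compounds plus 3 SD, set per screening run, cut at about 8.8% in these data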;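 also: cells exposed to compound for 20 h before luminescence read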
Runt-SMMHC FRET: inhibitors of RUNX1 Runt–CBFb-SMMHC binding, primary screen, biochemical, FRET, Cerulean-Runt, Venus-CBFb-SMMHC, uHTS | hit rate 0.74% among 220,000 | inhibition, % at 20 µM | Cerulean-Runt/Venus-CBFb-SMMHC FRET ratio 530/480, 1 h | Runt-related transcription factor 1 (Homo sapiens) + Core-binding factor subunit beta …;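 active = mean inhibition across duplicate retests at 20 µM reaching about 50%, limit read from the data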;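 also: inhibitors lower the FRET ratio by blocking Runt binding to CBFb-SMMHC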
JMH597 growth rt: Vibrio harveyi growth inhibition, confirmation, counter-screen for AI-2 quorum sensing project, JMH597 strain, OD600 absorbance; hit rate 1% among 750; 9 h; lacks LuxN and CqsS sensors; shares compounds with AI-2 QS modul; growth inhibition, % at 7.5 µM;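 active = every replicate shows growth inhibition above 50%; inconclusive = at least half, but not all, replicates pass that cutoff; inactive = fewer than half of replicates pass it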
BB721 lum counter: luminescence inhibition in constitutive-on V. harveyi, confirmation, counter-screen for LuxS inhibitor project, strain BB721, luminescence readout; shares compounds with AI-2 QS modul; hit rate 95% among 750; Vibrio harveyi BB721 luminescence, 9 h; inhibition, % at 7.5 µM;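 active = inhibition above about 80% in every replicate, not just on average, limit read from the data; inconclusive = at least half of replicates past the limit, but not all; inactive = fewer than half of replicates past the limit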
BB721 growth rt: growth inhibition of V. harveyi BB721, confirmation, cytotoxicity control for AI-2 quorum sensing inhibitors, strain BB721, absorbance OD600. shares compounds with AI-2 QS modul. Vibrio harveyi BB721 growth, 9 h. growth inhibition, % at 7.5 µM. hit rate 3% among 750;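 active = every replicate shows growth inhibition above 50%; inconclusive = at least half but not all replicates above 50% inhibition; inactive = under half of replicates above 50% inhibition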
JMH597 AI-2 mod: Vibrio harveyi AI-2 signaling luminescence modulation – JMH597 strain, confirmation; hit rate 97% among 750; Vibrio harveyi JMH597 AI-2 quorum sensing luminescence, 9 h; luxN and CqsS knockout, AI-2 only; shares compounds with AI-2 QS modul; AID 2736, 2010; inhibition, % at 7.5 µM;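 active = every replicate shows more than 75% inhibition of signal versus neutral control wells; inconclusive = half to three quarters of replicates exceed 75% inhibition; inactive = fewer than half of replicates exceed 75% inhibition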
YIC FRET counter: YIC intramolecular FRET probe signal interference, dose response, counter-screen for RanGTP-importin-beta inhibitor project, biochemical, fluorescence FRET. shares compounds with RanGTP-Imp inh. IC50, µM. Purified YIC probe, intramolecular FRET ratio YFP/CFP. hit rate 40% among 1,000;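 active = fitted half-maximal inhibitory concentration no more than tenfold above the top dose tested; inconclusive = flat fit with 30 to 70% activity, or poor fit; inactive = half-maximal concentration beyond tenfold above the top dose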
KLK7 act conf: proKLK7 zymogen activators, confirmation, biochemical, fluorescence intensity, triplicate. shares compounds with KLK7 zymogen act. purified proKLK7, EDANS-DABCYL substrate fluorescence; scaled: vehicle 0, mature enzyme 100. activation, % at 7 µM. hit rate 68% among 3,200. AID 686949, 2013;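 active = activation, as change over the incubation, above the mean of all tested compounds plus 3 SD, cut at about 13% in these data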
EDANS-DABCYL int: EDANS-DABCYL substrate optical interference, artefact control for kallikrein-7 zymogen activator project, biochemical, fluorescence intensity, high throughput; shares compounds with KLK7 zymogen act; no enzyme, 4 h; solvent 0%, active enzyme control 100%; activation, % at 7 µM; hit rate 80% among 3,200; AID 686952, 2013;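 active = activation above the all-compound mean plus 3 SD, ignoring values outside control-based bounds, cut at about 4.8% in these data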;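 also: value is the 4 h activation minus the activation read at time zero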
EDANS interf: counter-screen for kallikrein-7 activators: EDANS-DABCYL interference, dose response; shares compounds with KLK7 zymogen act; EDANS-DABCYL peptide fluorescence interference, no enzyme; EC50, µM; hit rate 20% among 250; AID 720493;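 active = compounds that raise the fluorescence signal in this interference counterscreen, with EC50 at or below 10 µM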;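 also: intact quenched peptide substrate alone read at 355 nm excitation and 520 nm emission; signal is fluorescence gain from T0 to T4 after four hours at room temperature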
Numbers stand for hits; 0 = inactive; ? = inconclusive; - = no result given.

SMILES	Runt-CBFb FRET	KLK7 zymogen act	AI-2 QS modul	RanGTP-Imp inh	Wee1 stabilizer	Runt-SMMHC FRET	YIC FRET counter	others
CC(=O)OC1CCC2(C)C3CCC4(C)C(OC(C)=O)CCC4C3C(C)C2(O)C1 (stereo not given)	-	0	-	-	-	-	-
CC1(C)CC(=O)c2cc(OCC(=O)N3CCN(Cc4ccccc4)CC3)ccc2O1	0	0	0	0	0	0	-
NC(N)=N/N=C/c1ccc(N(c2ccccc2)c2ccccc2)cc1	-	0	0	23	-	-	0
Cc1cccc(C)c1OC(=O)Cc1ccccc1	0	0	0	0	0	0	-
O=C(COC(=O)Cc1ccccc1)Nc1ccc(SC(F)F)cc1	0	0	-91	-	0	0	-	JMH597 growth rt=0;BB721 lum counter=94;BB721 growth rt=0;JMH597 AI-2 mod=99
O=c1[nH]c(O)c(/C=C2/C=CC(c3cc(Cl)ccc3Cl)=N2)c(=O)[nH]1	115	0	0	38	0	80	4
COc1cc2c(cc1OC)C(c1c(O)n(CCc3ccccc3)c(=S)[nH]c1=O)NCC2 (stereo not given)	0	95	0	0	0	0	-	KLK7 act conf=85;EDANS-DABCYL int=84
Nc1ccc(C2(c3ccc(N)cc3)CN3CCC2CC3)cc1	0	0	0	49	0	0	0
COC(=O)C1=C(c2ccc(F)cc2OCc2ccccc2)C[C@@H]2CC[C@H]1N2C(=O)NCc1ccccc1Br	-	0	-	-	-	-	-
O=C(c1cc2cc(Cl)ccc2[nH]1)N1CCC2(CC1)OCCO2	-	0	-84	0	-	-	-	JMH597 growth rt=0;BB721 lum counter=96;BB721 growth rt=0;JMH597 AI-2 mod=98
CCCCn1c(=O)c(C(=O)NCc2ccccc2)c(O)c2ccccc21	-	0	0	0	-	-	-
COc1ccc(CNC(=O)CCC(=O)N2C[C@H]3C[C@H](C2)c2cccc(=O)n2C3)cc1	-	0	0	0	-	-	-
COc1ccc(C2CC(c3c(O)n(CCc4ccccc4)c(=O)[nH]c3=O)=NN2)cc1OC (stereo not given)	0	0	0	0	0	0	-
Cc1ccc2c(c1)Oc1ccccc1N=C2	-	0	-	-	-	-	-
C1=CC(Cc2cncs2)c2ccccc21 (stereo not given)	-	0	-	-	-	-	-
Cc1cc(/C=C2\C(=O)NC(=O)N(c3ccc(F)cc3)C2=O)c(C)n1-c1ccc(C(=O)O)cc1	0	0	0	18	0	0	0
CCN1CCN(C(=O)COc2ccc3c(c2)C(=O)CC2(CCN(C(C)=O)CC2)O3)CC1	0	36	0	?	0	0	-	KLK7 act conf=82;EDANS-DABCYL int=63;EDANS interf=0
O=C(O)C1C2c3ccccc3C(=O)C1(C(=O)O)c1ccccc12 (stereo not given)	-	0	-	-	-	-	-
CC(C)(C)NC(=O)C1CN=C(c2ccccc2)c2cc(Cl)ccc2N1C(=O)C1CCC1 (stereo not given)	-	0	-	-	-	-	-
O=c1[nH]c(=O)n(-c2cccc3ccccc23)c(O)c1/C=N/N1CCCCCC1	0	0	0	22	0	0	0
Cc1ccc(C2(O)CN3CCC2CC3)cc1 (stereo not given)	-	0	0	0	-	-	-
Cc1sc2nc(COC(=O)Cc3ccccc3)[nH]c(=O)c2c1C	0	0	0	20	0	0	0
Cc1ccc(-n2c(O)c(/C=N/N3CCCCCC3)c(=O)[nH]c2=O)cc1C	0	0	0	22	0	0	0
CS(=O)(=O)c1ccc(C(=O)N2CCC(C(=O)O)(c3ccccc3)CC2)cc1	-	0	0	0	-	-	-
O=C(OC1CC2CCC(N2)C1C(=O)O)c1ccccc1 (stereo not given)	-	0	-	-	-	-	-
SMILES	Runt-CBFb FRET	KLK7 zymogen act	AI-2 QS modul	RanGTP-Imp inh	Wee1 stabilizer	Runt-SMMHC FRET	YIC FRET counter	others
CCC1(c2ccc(-c3ccccc3)cc2)C(=O)NC(=O)NC1=O	-	0	-90	0	-	-	-	JMH597 growth rt=0;BB721 lum counter=98;BB721 growth rt=0;JMH597 AI-2 mod=98
CCc1ccc(N2C(=O)NC(=O)/C(=C\c3cc(C)n(-c4cc(C(=O)O)cc(C(=O)O)c4)c3C)C2=O)cc1	-	0	0	19	-	-	0
Cc1c(OC(=O)N(C)C)ccc2c1O/C(=C\c1ccco1)C2=O	-	0	0	30	-	-	12
CCOc1cc(CNCCc2c[nH]c3ccccc23)cc(Cl)c1OC	0	0	0	0	0	0	-
O=c1[nH]c(=O)n(-c2cccc3ccccc23)c(O)c1/C=N/N1CCCCC1	0	0	-	0	0	0	-
O=C(c1ccc(-c2ccccc2)cc1)C1CCCN(Cc2ccn[nH]2)C1 (stereo not given)	0	0	-84	0	0	0	-	JMH597 growth rt=0;BB721 lum counter=84;BB721 growth rt=0;JMH597 AI-2 mod=91
CC(C)CCn1c(=O)c(C(=O)NCc2ccco2)c(O)c2ccccc21	0	0	0	0	0	0	-

Screening data as filed in PubChem.
